An excerpt weighted towards active compounds, which were near 7.2% of everything screened.
tolC growth inh: blocks growth of E. coli BW25113 tolC mutant; hit rate 2.2% among 65,000; OD615; growth inhibition, % at 10 µM (by protocol);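 active means growth inhibition at or above a cutoff equal to the mean over every tested compound plus 3 SD, cut at about 60% in these data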;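 further: growth measured after 20 h incubation at 37 °C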
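Signal: optical density read at 615 nm; Assay system: E. coli ΔtolC::kan strain BW25113; Times: 20 h incubation with compound, 37 °C; Dosing: 10 µM final, single dose.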
PostGolgi yeast: growth inhibition of a yeast mutant, post-Golgi transport screen | inhibition, % at 10 µM | post-Golgi transport phenotypic cell assay | hit rate 0.9% among 98,000 | AID 739;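 further: yeast cells grown in 1536-well plates; yeast grown about 18 h at 30C before absorbance read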
PostGolgi ctrl: yeast control strain growth, post-Golgi counter-screen; efflux-deficient yeast background strain, growth absorbance A615, 16 h; hit rate 5% among 98,000; inhibition, % at 10 µM
Ecoli WT expand: growth inhibitors of E. coli BW25113 wild type. growth inhibition, % at 100 µM. OD600 absorbance. hit rate 0.15% among 98,000;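 active means growth inhibition above about 50% at one test dose, limit read from the data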;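 further: growth measured after 20 h incubation at 37 °C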
PLAP activator: human PLAP activation; AID 696; purified PLAP enzyme, luminescent substrate read-out; hits give high values; hit rate 1.2% among 96,000; activation fold at 20 µM; P05187; in the data active means activation fold above about 2
Target sequence (P05187 whole entry, looked up): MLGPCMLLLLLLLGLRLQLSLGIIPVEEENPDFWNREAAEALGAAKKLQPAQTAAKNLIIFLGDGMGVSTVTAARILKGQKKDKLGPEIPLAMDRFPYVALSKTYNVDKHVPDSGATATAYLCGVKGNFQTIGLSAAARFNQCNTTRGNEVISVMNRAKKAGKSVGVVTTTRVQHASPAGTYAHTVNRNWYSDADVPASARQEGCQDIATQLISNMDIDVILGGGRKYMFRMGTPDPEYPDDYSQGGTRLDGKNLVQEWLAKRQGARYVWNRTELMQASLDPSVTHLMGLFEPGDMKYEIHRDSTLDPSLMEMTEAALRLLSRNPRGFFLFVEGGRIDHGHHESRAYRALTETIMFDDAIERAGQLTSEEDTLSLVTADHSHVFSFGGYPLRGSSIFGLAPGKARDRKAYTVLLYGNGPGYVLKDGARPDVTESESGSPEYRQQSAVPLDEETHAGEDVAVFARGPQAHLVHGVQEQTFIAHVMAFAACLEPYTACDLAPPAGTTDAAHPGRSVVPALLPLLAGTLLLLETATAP
* = called active by the depositor; / = not tested or not shown. Unless noted, no stated cut-off is given here; in the data, active means inhibition above about 30%; inactive means the rest.

SMILES | tolC growth inh | PostGolgi yeast | PostGolgi ctrl | Ecoli WT expand | PLAP activator
CSc1ccc(S(=O)(=O)N2CCN(Cc3ccc4c(c3)OCO4)CC2)cc1 | 34.6 | 54.6* | 53.5* | -12.0 | 1
COc1ccc(OCC(O)Cn2c(Nc3cccc(C)c3)nc3c2c(=O)n(C)c(=O)n3C)cc1 (centres undefined) | 5.1 | / | / | / | /
CCOc1ccc(NC(=O)C2CSC(c3ccncc3)=N2)cc1 (centres undefined) | 12.8 | / | / | / | /
CCCN1CCC(N(C)CCc2ccc(OC)c(OC)c2)CC1 | 7.3 | -1.2 | 7.3 | -4.0 | 1.2
CC(C)CN1C(=O)c2ccc(NC(=O)c3ccccc3F)cc2C1=O | / | -8.8 | 33.1* | -5.0 | 1
O=C1CN(C(=O)c2ccc(Br)o2)C(c2ccccc2)c2cc(Br)ccc2N1 (centres undefined) | 20.0 | -11.8 | 22.3 | -7.0 | 1.5
NC(=O)c1cc(-c2ccccc2)nc(N2CCCCCC2)n1 | -4.6 | 17.9 | 36.9* | -5.0 | 1
CCCc1cc(=O)[nH]c(/N=C(/NC(=O)C(C)N2C(=O)c3ccccc3C2=O)Nc2ccccc2)n1 (centres undefined) | -18.8 | -3.5 | 5.2 | -16.0 | 0.9
COC(=O)c1cccc(NC(=O)C2COc3ccccc3O2)c1 (centres undefined) | 44.1 | 5.5 | 39.1* | 2.0 | 0.7
CCC(=C(c1ccc(OC)cc1)c1ccc(OC)cc1)c1cn(CC(O)CN2CCN(C)CC2)c2ccccc12 (centres undefined) | / | 27.9 | 90.7* | 1.0 | 1.8
CCCN(CCC)CCCNC(=O)C1c2cc(OC)c(OC)cc2C(=O)N(C)C1c1cccs1 (centres undefined) | / | 2.1 | 11.9 | 0.0 | 2*
COc1ccc(-c2cc(N)n(S(=O)(=O)c3c(F)c(F)c(F)c(F)c3F)n2)cc1OC | 15.2 | 103.9* | 67.6* | 3.0 | 1.1
CCN(CC)c1ncc(C)c(=O)[nH]1 | 2.0 | 3.1 | 4.8 | 5.0 | 0.9
O=C(c1ccc(CNS(=O)(=O)c2ccccc2)cc1)N1CCN(c2ccccn2)CC1 | -7.9 | 9.4 | -6.2 | 6.0 | /
O=[N+]([O-])c1ccc(NC(=S)NCCc2ccc(Cl)cc2)cc1 | / | 106.0* | 92.2* | 20.0 | 0.8
CC(=O)N1N=C(c2ccc(C)cc2)OC1c1ccc(C)cc1 (centres undefined) | / | -3.2 | 33.8* | -4.0 | 1.2
CC1=CCC(C(=O)O)(C(=O)N/N=C/c2cccs2)C(c2ccc([N+](=O)[O-])cc2)C1 (centres undefined) | / | 0.9 | 65.3* | 9.0 | 1.3
COc1ccc(OCCn2cc(/C(N)=N/O)c3ccccc32)cc1 | / | -2.8 | 1.4 | 10.0 | 0.8
COCCOC(=O)c1[nH]c2c(c1C)C(=O)C(C(=O)OC)C(C)C2 (centres undefined) | -11.2 | -11.3 | 2.6 | 2.0 | 0.9
COc1ccc(C(=O)Nc2ccc(NC(=O)c3cnccn3)cn2)cc1 | / | -7.1 | -8.0 | -3.0 | 0.9
CCSC1=C(C#N)C(c2ccc(Cl)cc2)C2=C(CCCC2=O)N1 (centres undefined) | 96.3* | -5.4 | 5.0 | -12.0 | 0.8
O=C(Nc1ccc(N2CCN(C(=O)c3ccco3)CC2)cc1)C(c1ccccc1)c1ccccc1 | / | -0.9 | 1.5 | -15.0 | 2.5*
COc1c(N2CCN(C(=S)Nc3ccccc3)C(C)C2)c(F)cc2c(=O)c(C(=O)O)cn(C3CC3)c12 (centres undefined) | / | -3.8 | 8.8 | 99.0* | 1.2
Cc1ncsc1C(=O)N1N=C2/C(=C/c3ccccc3)CCCC2C1c1ccccc1 (centres undefined) | / | -1.4 | 25.8 | -8.0 | 1.1
COCC(C)NC(=O)C1CC(c2cccc(Br)c2)=NO1 (centres undefined) | -1.5 | -7.4 | -10.4 | 1.0 | 1
SMILES | tolC growth inh | PostGolgi yeast | PostGolgi ctrl | Ecoli WT expand | PLAP activator
CCC(Oc1ccccc1)C(=O)Nc1cc(C)on1 (centres undefined) | -12.7 | -0.2 | 5.9 | 8.0 | 1
CC(C)c1ccc(OCc2ccc(C(=O)N3CCN(c4ccccn4)CC3)cc2)cc1 | 85.9* | -4.4 | 17.5 | -15.0 | 1
COc1ccc(NC(=O)C2CCCN2S(=O)(=O)c2cccc3cccnc23)c(OC)c1 (centres undefined) | 4.3 | 97.2* | 94.8* | 3.0 | 1.4
CN(C)CCNC(=S)Nc1ccc(Cl)cc1 | / | 1.7 | 4.7 | 12.0 | 0.9
CC1=C(C#N)CCC(=O)N1Cc1ccc(C)cc1 | / | -1.0 | 0.1 | 2.0 | 1
CCC(OC(=O)C(NC(=O)c1ccccc1)c1ccccc1)C(=O)Nc1cc(C)on1 (centres undefined) | 1.8 | 42.3* | -5.9 | 4.0 | 1.1
O=c1cc2[nH]c3ccccc3c(=O)n2nc1-c1ccccc1 | / | 3.8 | 2.7 | -6.0 | 0.9
COc1ccc(Cl)cc1S(=O)(=O)N1CCN(Cc2ccc3c(c2)OCO3)CC1 | 13.9 | -4.4 | 14.8 | -9.0 | 1.4
c1ccc(Cn2ccc(-c3cnc(-c4ccccc4)s3)n2)cc1 | / | -1.4 | 13.1 | 1.0 | 1
Cc1ccc(NC(=O)CSc2nnc(C3CCCCC3)n2N)cc1F | 4.9 | 31.2* | 2.1 | -1.0 | 0.9
CCOc1ccc(N=C2NC(=O)C(CC(=O)O)S2)cc1 (centres undefined) | -21.9 | -16.6 | 9.8 | -5.0 | 1
Cc1ccc(/S(C)=N/S(=O)(=O)c2ccc(C)cc2)cc1 (centres undefined) | / | 0.6 | 6.9 | 4.0 | 0.9
O=C(Nc1cccc2ccccc12)c1nn(C23CC4CC(CC(C4)C2)C3)cc1[N+](=O)[O-] | / | 46.7* | 84.7* | -7.0 | 1
COC(=O)c1ccc(C(=O)OC)c(NC(=O)c2ocnc2C)c1 | -11.6 | / | / | / | /
COc1ccccc1CN1C(=O)CN(C2CCCCCC2)C(=O)C1c1ccc(F)cc1 (centres undefined) | / | -0.6 | 48.5* | -12.0 | 0.9
Cc1ccc(-c2nnc(SCc3nc4ccccc4[nH]3)n2Cc2ccco2)cc1 | / | 2.3 | 7.9 | -3.0 | 1
COCCNC(=S)NNC(=O)c1ccco1 | / | 7.6 | 4.3 | -2.0 | 2.1*
COc1ccc2nc(S(=O)Cc3ncc(C)c(OC)c3C)[nH]c2c1 (centres undefined) | 2.7 | / | / | / | /
CC1CCCN(C(=O)C(Cc2ccccc2)n2cccc2)C1 (centres undefined) | 51.9 | -9.6 | 6.1 | 7.0 | 1.1
CCOC(=O)Nc1cc(=O)c2ccccc2o1 | -7.1 | -6.3 | 43.4* | -2.0 | 0.8
Cn1nnnc1SCC(=O)Nc1ccccc1Cl | -4.6 | -2.3 | 4.2 | 0.0 | 1
CN(C)CC(C(=O)c1ccccc1)c1ccccc1 (centres undefined) | 19.0 | 2.1 | 31.4* | 22.0 | 1
COc1cc(NS(=O)(=O)c2ccc(NC(=O)c3ccco3)cc2)nc(OC)n1 | -13.9 | -6.3 | 35.5* | -3.0 | 0.8
CCOC(=O)CN1CC23C=CC(O2)C(C(=O)Nc2ccc(F)c(C)c2)C3C1=O (centres undefined) | -20.0 | 7.0 | 36.4* | -13.0 | 1.7
O=C(O)c1ccc(S(=O)(=O)Cc2ccccc2)cc1 | -4.0 | 4.0 | 10.8 | -1.0 | 1.2
SMILES | tolC growth inh | PostGolgi yeast | PostGolgi ctrl | Ecoli WT expand | PLAP activator
CCCNc1nc2c(c(=O)n(C)c(=O)n2C)n1Cc1ccc(F)cc1 | -3.7 | -0.6 | 5.1 | 4.0 | 1.3
Cc1ccc(S(=O)(=O)N(C)Cc2ccc(-c3nnc4n3CCC4)cc2)cc1 | 8.6 | -0.6 | 32.8* | -3.0 | 1.7
O=C(c1ccc(Cl)cc1)N1CCC(O)(CSc2ccc(Cl)cc2Cl)CC1 | / | 14.9 | 93.5* | -7.0 | 1.6
Cc1ccc(C2CCN(C(=O)Nc3ccccc3)C2)cc1 (centres undefined) | 22.4 | 6.7 | 42.1* | 14.0 | 0.7
Cc1cc2ncn(/N=C/c3ccc(-c4ccccc4)o3)c2cc1C | / | -5.3 | 3.6 | -14.0 | 1
COc1ccc(CNC(=O)C2CCN(S(=O)(=O)c3ccc(-c4nn[nH]n4)cc3)CC2)cc1 | -28.2 | -1.7 | 4.4 | -8.0 | 1.2
COc1ccc(S(=O)(=O)Nc2nc3ccccc3s2)cc1OC | / | 0.7 | 5.9 | -7.0 | 1

Screening data: PubChem, several laboratories
